These results are taken from ChEMBL document CHEMBL3865819, “Myrsinane, Premyrsinane, and Cyclomyrsinane Diterpenes from Euphorbia falcata as Potassium Ion Channel Inhibitors with Selective G Protein-Activated Inwardly Rectifying Ion Channel (GIRK) Blocking Effects” (J Nat Prod, 2016).

A word on the inhibition: it is the drop in the measured response relative to a control, in per cent.

Holding throughout (format): cell-based
The target of series [1] is T1, Kir3.1/Kir3.4 (Homo sapiens) (UniProt P48549+P48544). In words: Inhibition of GTPgammaS-induced activation of GIRK1/4 (unknown origin) expressed in HEK293 cells assessed as decrease in channel current at 1 uM after 2 mins at -40 mV holding potential by automated patch-clamp electrophysiology assay. In outline: (§1)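 Whole-cell automated planar patch clamp on HEK-293 cells stably expressing GIRK1/4 (Kir3.1/3.4). Internal solution carries 0.9 mM GTPγS to activate channels; bath switched from 4 mM K+ to high-K+ (25 mM KCl) external, pH 7.4. Step to 60 mV, ramp to −140 mV, 100 ms at −140 mV, ~0.1 Hz; inward current read at −140 mV. After 3 min control, 1 then 10 μM for ~2 min each; K+-free solution baseline; two to three cells.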

The target of series [2] is T2, hERG (KCNH2) (Homo sapiens, UniProt Q12809). In words: Inhibition of human ERG expressed in HEK293 cells assessed as decrease in channel current at 30 uM after 3 mins at -80 mV holding potential by automated patch-clamp electrophysiology assay. The settings on record: HEK293 cells that express hERG. In outline:
(§2)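 HEK-293 cells stably transfected with hERG (Kv11.1), whole-cell automated planar patch clamp. External solution 4 mM KCl, pH 7.4; internal KCl/KF/EGTA, pH 7.2. Protocol: 100 ms −40 mV reference step, 3 s at 20 mV, then 1 s at −40 mV for the outward tail current. After control, 3, 10, 30 μM cumulative, ~3 min each; amitriptyline 10 μM reference, then wash-out; two or three cells; DMSO ≤0.3% final.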

Series [3] concerns the target T2, hERG (KCNH2). In words: Inhibition of human ERG expressed in HEK293 cells assessed as decrease in channel current at 3 uM after 3 mins at -80 mV holding potential by automated patch-clamp electrophysiology assay. The settings on record: HEK293 cells that express hERG. The gist of the method: as §2
A general note: In patch-clamp work, channel activity is measured electrically.

For series [4], the target named is T1, Kir3.1/Kir3.4 (Homo sapiens). In words: Inhibition of GTPgammaS-induced activation of GIRK1/4 (unknown origin) expressed in HEK293 cells assessed as decrease in channel current at 10 uM after 2 mins at -40 mV holding potential by automated patch-clamp electrophysiology assay. The gist of the method:
as §1

Series [5] concerns the target T2, hERG (KCNH2). In words: Inhibition of human ERG expressed in HEK293 cells assessed as decrease in channel current at 10 uM after 3 mins at -80 mV holding potential by automated patch-clamp electrophysiology assay. The note with it: HEK293 cells that express hERG. In outline: as §2

SMILES strings stand for the structures.

T2 sequence (Q12809 whole entry): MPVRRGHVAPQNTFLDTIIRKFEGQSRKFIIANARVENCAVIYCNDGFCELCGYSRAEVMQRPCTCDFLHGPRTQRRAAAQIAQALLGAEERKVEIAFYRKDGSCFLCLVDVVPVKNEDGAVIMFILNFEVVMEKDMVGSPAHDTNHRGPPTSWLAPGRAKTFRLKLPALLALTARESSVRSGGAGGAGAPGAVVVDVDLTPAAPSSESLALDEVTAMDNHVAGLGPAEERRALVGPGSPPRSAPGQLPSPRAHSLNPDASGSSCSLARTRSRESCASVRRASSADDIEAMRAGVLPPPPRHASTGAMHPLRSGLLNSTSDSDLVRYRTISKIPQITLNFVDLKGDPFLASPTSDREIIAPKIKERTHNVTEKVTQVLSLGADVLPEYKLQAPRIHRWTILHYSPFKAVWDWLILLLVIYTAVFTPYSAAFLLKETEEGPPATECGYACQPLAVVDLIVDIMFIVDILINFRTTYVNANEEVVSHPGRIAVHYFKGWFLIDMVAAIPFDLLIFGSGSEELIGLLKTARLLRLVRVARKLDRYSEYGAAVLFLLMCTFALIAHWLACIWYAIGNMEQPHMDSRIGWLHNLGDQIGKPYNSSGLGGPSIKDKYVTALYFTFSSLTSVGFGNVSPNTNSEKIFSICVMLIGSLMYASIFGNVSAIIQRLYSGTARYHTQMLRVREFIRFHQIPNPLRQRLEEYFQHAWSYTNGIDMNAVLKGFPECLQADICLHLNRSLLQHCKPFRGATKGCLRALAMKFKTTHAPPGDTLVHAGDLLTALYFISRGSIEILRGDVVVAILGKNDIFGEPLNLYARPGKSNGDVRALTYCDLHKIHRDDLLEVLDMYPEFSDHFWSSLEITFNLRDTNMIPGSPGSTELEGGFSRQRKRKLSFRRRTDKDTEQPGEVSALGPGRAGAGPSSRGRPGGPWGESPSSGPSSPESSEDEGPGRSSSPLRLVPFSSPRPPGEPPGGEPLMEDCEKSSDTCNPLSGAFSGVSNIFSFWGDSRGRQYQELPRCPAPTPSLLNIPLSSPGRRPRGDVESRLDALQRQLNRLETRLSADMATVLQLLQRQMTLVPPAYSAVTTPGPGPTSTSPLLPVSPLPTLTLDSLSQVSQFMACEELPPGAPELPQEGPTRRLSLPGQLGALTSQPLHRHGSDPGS

With `CC(=O)O[C@@H]1[C@H]2[C@@H](OC(=O)C(C)C)[C@@](C)(OC(=O)c3ccccc3)C[C@]2(OC(C)=O)[C@@H](OC(C)=O)[C@]2(C)OC[C@]13C(=O)[C@H](OC(=O)C(C)C)[C@@H]1C[C@](C)(OC(C)=O)[C@@H]1[C@@H]23`, the inhibition in series [1] was determined as 33%; in series [4], 77%. Also, at hERG (KCNH2) [2], the inhibition at 0.05 h, 30 µM was determined as 53%. Also, the inhibition at 0.05 h, 3 µM at hERG (KCNH2) [3] is 14%. In addition, the inhibition at 0.05 h, 10 µM on hERG (KCNH2) [5] turned out to be 24%.
For the compound `CC(=O)O[C@@H]1C[C@H]2[C@@H]([C@@H]3[C@]1(COC(=O)c1cccnc1)[C@H](OC(=O)c1ccccc1)[C@H]1[C@@H](OC(=O)C(C)C)[C@@H](C)C[C@]1(O)C(=O)[C@@]3(C)OC(C)=O)C2(C)C`, the results for the inhibition in series [1] and in series [4] were 28% and 48%, respectively. Moreover, the inhibition at 0.05 h, 30 µM at hERG (KCNH2) [2] amounted to 53%. Also, the inhibition at 0.05 h, 3 µM on hERG (KCNH2) [3] came to 14%. The inhibition at 0.05 h, 10 µM at hERG (KCNH2) [5] came out at 29%.
As for `CC(=O)O[C@@H]1[C@H]2[C@@H](OC(=O)C(C)C)[C@@](C)(OC(=O)c3cccnc3)C[C@]2(OC(C)=O)[C@@H](OC(C)=O)[C@]2(C)OC[C@]13C(=O)[C@H](OC(=O)C(C)C)[C@@H]1C[C@](C)(OC(C)=O)[C@@H]1[C@@H]23`, the figures for the inhibition in series [1] and in series [4] were 8% and 57%, respectively. For the same compound, the inhibition at 0.05 h, 30 µM on hERG (KCNH2) [2] amounted to 30%. For the same compound, the inhibition at 0.05 h, 3 µM at hERG (KCNH2) [3] turned out to be 8%. The inhibition at 0.05 h, 10 µM on hERG (KCNH2) [5] is 19%.
`CCCCCC(=O)O[C@@H]1[C@@H]2[C@@H](O)[C@]34CC[C@H]5[C@@H]([C@H]3[C@@](C)(OC4)[C@H](OC(C)=O)[C@@]2(O)C[C@@H]1C)C5(C)C`: the inhibition in series [1] was 30%; in series [4], 69%. The inhibition at 0.05 h, 30 µM at hERG (KCNH2) [2] came to 55%. Also, the inhibition at 0.05 h, 3 µM at hERG (KCNH2) [3] came to 19%. Further, at hERG (KCNH2) [5], the inhibition at 0.05 h, 10 µM came out at 40%.
On the same counts, the results for `CCC(C)C(=O)O[C@H]1C(=O)[C@@]23CO[C@@](C)([C@H](OC(C)=O)[C@@]4(OC(C)=O)C[C@](C)(OC(=O)c5ccccc5)[C@H](OC(=O)C(C)C)[C@@H]4[C@H]2OC(C)=O)[C@@H]3[C@@H]2[C@H]1C[C@]2(C)OC(C)=O` (stereo not given in full) are 26%, 70%, 40%, 14% and 30%.
As for `CCC(=O)O[C@@H]1[C@@H]2[C@@H](OC(=O)c3ccccc3)[C@@]3(COC(=O)C(C)C)[C@H]4[C@H](C=C[C@H]3OC(C)=O)C(C)(C)O[C@]4(C)C(=O)[C@@]2(OC(C)=O)C[C@@H]1C`, the inhibition in series [1] stood at 21%; in series [4] it was 47%. Moreover, on hERG (KCNH2) [2], the inhibition at 0.05 h, 30 µM was 40%. For the same compound, the inhibition at 0.05 h, 3 µM on hERG (KCNH2) [3] was determined as 11%. Also, the inhibition at 0.05 h, 10 µM on hERG (KCNH2) [5] was 24%.
As for `CCC(=O)O[C@@H]1[C@@H]2[C@@H](OC(C)=O)[C@@]34CO[C@@](C)([C@H](OC(C)=O)[C@@]2(OC(C)=O)C[C@]1(C)OC(=O)c1cccnc1)[C@@H]3[C@@H]1[C@@H](C[C@]1(C)OC(C)=O)[C@@H](OC(=O)C(C)C)C4=O`, the results for the inhibition in series [1] and in series [4] were 35% and 65%, respectively. Besides, at hERG (KCNH2) [2], the inhibition at 0.05 h, 30 µM stood at 42%. The inhibition at 0.05 h, 3 µM at hERG (KCNH2) [3] worked out at 11%. At hERG (KCNH2) [5], the inhibition at 0.05 h, 10 µM was found to be 22%.
As to `CC(=O)OC1O[C@@]2(C)[C@H](OC(=O)c3ccccc3)[C@@]3(OC(C)=O)C[C@H](C)[C@H](OC(=O)C(C)C)[C@@H]3[C@@H](OC(C)=O)[C@@]13[C@H](OC(=O)c1cccnc1)C[C@H]1[C@@H]([C@@H]23)C1(C)C` (stereo not given in full), the results for the inhibition in series [1] and in series [4] were 18% and 37%, respectively. The inhibition at 0.05 h, 30 µM on hERG (KCNH2) [2] was 78%. Further, the inhibition at 0.05 h, 3 µM on hERG (KCNH2) [3] stood at 48%. The inhibition at 0.05 h, 10 µM on hERG (KCNH2) [5] was found to be 68%.
For `CCC(C)C(=O)O[C@H]1C(=O)[C@@]23CO[C@@](C)([C@H](OC(C)=O)[C@@]4(OC(C)=O)C[C@](C)(OC(=O)c5cccnc5)[C@H](OC(=O)C(C)C)[C@@H]4[C@H]2OC(C)=O)[C@@H]3[C@@H]2[C@H]1C[C@]2(C)OC(C)=O` (stereo not given in full), the inhibition in series [1] came out at 23%; in series [4], 69%. Besides, the inhibition at 0.05 h, 30 µM on hERG (KCNH2) [2] stood at 82%. Besides, at hERG (KCNH2) [3], the inhibition at 0.05 h, 3 µM was determined as 20%. The inhibition at 0.05 h, 10 µM on hERG (KCNH2) [5] came to 54%.
For `CC(=O)OC[C@@]12[C@H](OC(=O)c3ccccc3)[C@H]3[C@@H](OC(=O)C(C)C)[C@@H](C)C[C@]3(OC(C)=O)C(=O)[C@@]3(C)OC(C)(C)[C@@H](C=C[C@H]1OC(C)=O)[C@H]23` the same measures were 26%, 61%, 43%, 13% and 24%.
As for `CCC(=O)O[C@@H]1[C@@H]2[C@@H](OC(C)=O)[C@@]34CO[C@@](C)([C@H](OC(C)=O)[C@@]2(OC(C)=O)C[C@]1(C)O)[C@@H]3[C@@H]1[C@@H](C[C@]1(C)OC(C)=O)[C@@H](OC(=O)C(C)CC)C4=O` (stereo not given in full), the inhibition in series [1] is 11%; in series [4], 24%. Further, the inhibition at 0.05 h, 30 µM on hERG (KCNH2) [2] was determined as 33%. Moreover, at hERG (KCNH2) [3], the inhibition at 0.05 h, 3 µM came out at 8%. Also, the inhibition at 0.05 h, 10 µM at hERG (KCNH2) [5] stood at 20%.
Regarding `CCC(=O)O[C@@H]1[C@@H]2[C@@H](OC(C)=O)[C@@]34CO[C@@](C)([C@H](OC(C)=O)[C@@]2(O)C[C@@H]1C)[C@@H]3[C@@H]1[C@@H](C[C@]1(C)OC(C)=O)[C@@H](OC(=O)c1ccccc1)C4=O`, the inhibition turned out to be 19% in series [1] and 54% in series [4]. Moreover, the inhibition at 0.05 h, 30 µM on hERG (KCNH2) [2] is 45%. In addition, the inhibition at 0.05 h, 3 µM on hERG (KCNH2) [3] is 12%. For the same compound, the inhibition at 0.05 h, 10 µM at hERG (KCNH2) [5] came to 21%.
Consider `CCC(C)C(=O)O[C@H]1C(=O)[C@@]23CO[C@@](C)([C@H](OC(C)=O)[C@@]4(OC(C)=O)C[C@](C)(O)[C@H](OC(=O)C(C)C)[C@@H]4[C@H]2OC(C)=O)[C@@H]3[C@@H]2[C@H]1C[C@]2(C)OC(C)=O` (stereo not given in full), for which the inhibition in series [1] was found to be 14%; in series [4], 26%. Also, the inhibition at 0.05 h, 30 µM at hERG (KCNH2) [2] came to 32%. Also, on hERG (KCNH2) [3], the inhibition at 0.05 h, 3 µM was 12%. Besides, the inhibition at 0.05 h, 10 µM on hERG (KCNH2) [5] came to 22%.
On the same counts, the results for `CCC(=O)O[C@@H]1[C@@H]2[C@@H](OC(C)=O)[C@@]34CO[C@@](C)([C@H](OC(C)=O)[C@@]2(OC(C)=O)C[C@H]1C)[C@@H]3[C@@H]1[C@@H](C[C@]1(C)OC(C)=O)[C@@H](OC(=O)C(C)C)C4=O` are 30%, 70%, 33%, 0% and 23%.
For `CC(=O)O[C@@H]1C=C[C@H]2[C@@H]3[C@]1(COC(=O)C(C)C)[C@H](OC(=O)c1ccccc1)[C@H]1[C@@H](OC(=O)C(C)C)[C@@H](C)C[C@]1(O)C(=O)[C@@]3(C)OC2(C)C` the same measures were 21%, 54%, 46%, 20% and 33%.
Regarding `CCC(=O)O[C@@H]1[C@@H]2[C@@H](OC(C)=O)[C@@]34CO[C@@](C)([C@H](OC(C)=O)[C@@]2(OC(C)=O)C[C@]1(C)OC(=O)c1ccccc1)[C@@H]3[C@@H]1[C@@H](C[C@]1(C)OC(C)=O)[C@@H](OC(=O)C(C)CC)C4=O` (stereo not given in full), the inhibition in series [1] came out at 20%; in series [4], 64%. The inhibition at 0.05 h, 30 µM at hERG (KCNH2) [2] was 52%. Besides, on hERG (KCNH2) [3], the inhibition at 0.05 h, 3 µM is 16%. For the same compound, at hERG (KCNH2) [5], the inhibition at 0.05 h, 10 µM stood at 31%.
